The source of these data is ChEMBL document CHEMBL1126712, “Design, synthesis, and pharmacological evaluation of potent xanthone dicarboxylic acid leukotriene B4 receptor antagonists” (J Med Chem, 1993).

Usually IC50 stands for the concentration needed to halve the response being measured. As usually defined, the Ki is the equilibrium dissociation constant of an inhibitor or competing ligand from its target. A high value points to weaker binding.

Assay [1] concerns the target T1, Leukotriene B4 receptor 1 (Homo sapiens, UniProt Q15722). In words: Inhibition of specific binding of LTB4 ( 0.1 nM) to receptors on intact human neutrophils. In short, it runs like this: (§1)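 Intact human neutrophils from heparinized venous blood of normal volunteers, isolated by Ficoll-Hypaque centrifugation, dextran 70 sedimentation and hypotonic lysis (≥90% neutrophils, ≥90% viable). Cells at 2 × 10⁷/mL in Ca/Mg-free Hanks' with 0.1% ovalbumin, [³H]LTB₄ final 0.1 nM, compound in DMSO (final 1.9%). Incubation 10 min at 4 °C, harvest, scintillation counting. Nonspecific binding from 10 000-fold excess unlabeled LTB₄. Triplicate tubes.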

In assay [2] the target is T1, Leukotriene B4 receptor 1. In words: Relative potency against LTB4 receptor was determined.
The species named for assay [3] is Homo sapiens. In words: Inhibition of luminol-dependent chemiluminescence induced by stimulating the neutrophil cells with FMLP (N-formyl-L-methionyl-L-leucyl-l-phenylalanine). The class given is functional, cell-based. The method, boiled down: (§2)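 Luminol-dependent chemiluminescence of human neutrophils (1 × 10⁷/mL) in Ca/Mg-free Dulbecco's PBS, pH 7.4, with cytochalasin B, stirred at 900 rpm and 37 °C in an aggregometer. Antagonist was added at 2 min, then Ca²⁺/Mg²⁺. After 1 min, luminol and agonist (LTB₄ or FMLP, 30 nM) were added and the maximum response recorded. Cells from five individuals.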

The species entered for assay [4] is Homo sapiens. Kind of assay: LTB4-induced chemotaxis of the human neutrophils. The class given is functional.
The species entered for assay [5] is Homo sapiens. In words: The activity of suppression of the FMLP-mediated response. The class given is functional. In short, it runs like this:
as §2

Assay [6] has as its target T1, Leukotriene B4 receptor 1. In words: Inhibition constant against binding of [3H]LTB4 to human neutrophils. The method, boiled down:
as §1

Assay [7] is filed under the species Homo sapiens. Kind of assay: Inhibition of luminol-dependent chemiluminescence induced by stimulating the neutrophil cells with LTB4. The class given is functional, cell-based. The method, boiled down: as §2
The species named for assay [8] is Homo sapiens. Kind of assay: Inhibition of LTB-4 induced chemotaxis of human neutrophils. The class given is functional.
The species named for assay [9] is Homo sapiens. Kind of assay: The antagonist activity measured as blockade of the FMLP reaction in neutrophils. The class given is functional. The method, boiled down:
as §2

The target of assay [10] is T1, Leukotriene B4 receptor 1. Kind of assay: Inhibition of binding of [3H]LTB4 to receptor […]. The method, boiled down: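 Intact human neutrophils isolated from heparinized blood of normal volunteers (Ficoll-Hypaque, dextran sedimentation, hypotonic lysis) were suspended at 2 × 10⁷ cells/mL in Ca/Mg-free HBSS with 0.1% ovalbumin. Tubes held 0.1 nM final [³H]LTB₄ and compound in DMSO (1.9% final), ran 10 min at 4 °C, then were harvested for scintillation counting. Triplicate tubes; nonspecific binding set with 10 000-fold unlabeled LTB₄.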

T1 sequence (Q15722 whole entry): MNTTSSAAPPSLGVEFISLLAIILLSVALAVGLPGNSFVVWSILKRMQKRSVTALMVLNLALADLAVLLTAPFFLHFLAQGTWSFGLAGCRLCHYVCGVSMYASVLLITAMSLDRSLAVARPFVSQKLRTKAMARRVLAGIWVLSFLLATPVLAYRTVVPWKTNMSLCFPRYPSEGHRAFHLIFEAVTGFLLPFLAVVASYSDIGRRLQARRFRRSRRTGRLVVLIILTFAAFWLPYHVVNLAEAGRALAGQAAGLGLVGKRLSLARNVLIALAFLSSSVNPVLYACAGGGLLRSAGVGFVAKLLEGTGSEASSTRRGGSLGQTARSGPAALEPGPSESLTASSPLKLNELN

In assay [1], `CCCCCCCCCCOc1ccc2c(=O)c3cccc(C(=O)O)c3oc2c1CCC(=O)O` displayed an IC50 of 2100 nM. Moreover, the Relative potency in assay [2] worked out at 1.
In the case of `CCCCCCCCCCOc1cc2oc3ccc(C(=O)O)cc3c(=O)c2cc1CCC(=O)O`, in assay [1], the IC50 turned out to be 832 nM. For the same compound, the Relative potency in assay [2] was 2.5.
Compound `CCCCCCCCCCOc1ccc(C(=O)c2cccc(C(=O)O)c2)cc1CCC(=O)O` yielded an IC50 in assay [1] of 210 nM. Also, the Relative potency in [2] worked out at 10.
As to `COc1ccc(/C=C/CCCCOc2ccc3c(=O)c4cc(C(=O)O)ccc4oc3c2CCC(=O)O)cc1`, the IC50 in the assay filed under Homo sapiens [3] amounted to 1600 nM; in [1], 6.2 nM; in the assay filed under Homo sapiens [4] it was 899 nM; in the assay listed under Homo sapiens [5] it was 2170 nM; in the assay filed under Homo sapiens [7], 55 nM. In assay [6], this compound came in with a Ki of 5.9 nM. In [2], this compound yielded a Relative potency of 338.
With `CCCCCCCCCCOc1ccc2c(=O)c3cc(C(=O)O)ccc3oc2c1CCC(=O)O`, the IC50 was 7900 nM in the assay listed under Homo sapiens [8]; 734 nM in the assay filed under Homo sapiens [3]; 43 nM in [1]; 1210 nM in the assay listed under Homo sapiens [9]; 342 nM in the assay filed under Homo sapiens [7]. This compound also came in with a Relative potency in assay [2] of 49.
For the compound `CCCCCCCCCCOc1cc2oc3c(C(=O)O)cccc3c(=O)c2cc1CCC(=O)O`, the half-inhibitory concentration (IC50) in assay [1] came to 1770 nM. This compound also came in with a Relative potency in [2] of 1.2.
Consider `COc1ccc(/C=C/CCCCOc2ccc(C(=O)c3cccc(C(=O)O)c3)cc2CCC(=O)O)cc1`, for which, in assay [10], the IC50 was determined as 1.9 nM.
